Test results reported in ChEMBL document CHEMBL3414461, “Clerodane type diterpene as a novel antifungal agent from Polyalthia longifolia var. pendula” (Eur J Med Chem, 2015).
In brackets after ≈: the same amount, converted by molar mass. Activity calls are given as the source filed them. The rule behind the calls is not given here.

Assays:
[1] = tested on: Neurospora crassa; experiment: Antifungal activity against Neurospora crassa NCIM 870 after 24 to 48 hrs by microbroth dilution method; assay type: functional
Procedure, shortened: (§1)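 Broth microdilution per CLSI. DMSO stock diluted 1:40 in YPG medium, then two-fold serial dilution across […] range. Inoculum: log-phase yeast cells (~2 × 10^4 cfu/mL) grown in YPG broth, or spores for phytopathogens. Incubated 24–48 h; growth read as absorbance at 600 nm. MIC is the lowest concentration giving >90% growth inhibition versus control; IC50 is the concentration giving 50% inhibition.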

[2] = tested on: Candida albicans; experiment: Antifungal activity against Candida albicans NCIM 3557 assessed as inhibition of 50% germ tube formation; assay type: functional
[3] = tested on: Aspergillus niger; experiment: Antifungal activity against Aspergillus niger NCIM 628 after 24 to 48 hrs by microbroth dilution method; assay type: functional; procedure, shortened: as §1
[4] = tested on: Candida albicans; experiment: Antifungal activity against Candida albicans NCIM 3557 after 24 to 48 hrs by microbroth dilution method; assay type: functional; procedure, shortened: as §1
[5] = tested on: Cryptococcus neoformans; experiment: Antifungal activity against Cryptococcus neoformans NCIM 3542 after 24 to 48 hrs by microbroth dilution method; assay type: functional; procedure, shortened: as §1
[6] = tested on: Nakaseomyces glabratus; experiment: Antifungal activity against Candida glabrata NCIM 3237 after 24 to 48 hrs by microbroth dilution method; assay type: functional; procedure, shortened: as §1
[7] = tested on: Fusarium oxysporum; experiment: Antifungal activity against Fusarium oxysporum NCIM 1043 after 24 to 48 hrs by microbroth dilution method; assay type: functional; procedure, shortened: as §1
[8] = tested on: Candida albicans; experiment: Antifungal activity against Candida albicans NCIM 3471 after 24 to 48 hrs by microbroth dilution method; assay type: functional; procedure, shortened: as §1
[9] = Cytotoxicity against sheep RBC assessed as haemolytic activity at 1200 uM after 2 hrs by spectrophotometry; assay type: cell-based, Ovis aries, Erythrocyte; conditions: sheep red blood cells, read-out: Activity
Procedure, shortened: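 Sheep RBCs washed with PBS (pH 7.0), resuspended to a 4% suspension, mixed 1:1 with PBS containing test compound. Incubated 37 °C for 2 h, centrifuged 2000 rpm for 5 min, supernatant absorbance read at 545 nm. PBS set as 0% lysis and 0.1% Triton X-100 as 100%. Percent haemolysis calculated relative to these; triplicates averaged.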

[10] = tested on: Aspergillus fumigatus; experiment: Antifungal activity against Aspergillus fumigatus NCIM 902 after 24 to 48 hrs by microbroth dilution method; assay type: functional; procedure, shortened: as §1
[11] = tested on: Candida albicans; experiment: Induction of ROS generation in Candida albicans NCIM 3557 at 25.2 to 100.6 uM after 60 mins by DCFH-DA staining-based fluorescence assay; assay type: functional, organism-based
[12] = tested on: Candida albicans; experiment: Induction of ROS generation in Candida albicans NCIM 3557 at 50.3 to 201.2 uM after 200 mins by DHR123 staining-based fluorescence assay; assay type: functional, organism-based
Procedure, shortened: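 1×10^6 C. albicans NCIM3557 cells grown in YPG broth with compound at 37 °C for 200 min. Cells washed, then DHR123 added at […] final (from ethanol stock) in PBS for 30 min. Cells washed, resuspended in PBS, and fluorescence read (ex 480/em 525 nm) by epifluorescence microscopy. Untreated cells served as negative control and H2O2-treated cells as positive control.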

SMILES | MIC90 [1] | Concentration for 50% inhibition of germ tube formation (IC50) [2] | MIC90 [3] | MIC90 [4] | MIC90 [5] | MIC90 [6] | MIC90 [7] | MIC90 [8] | hemolysis at 2 h, 1200 µM [9] | MIC90 [10] | Activity [11] | Activity [12]
C[C@@H]1CC[C@]2(C)[C@H](CC[C@@H]3O[C@@]32C)[C@@]1(C)CCC1=CC(=O)O[C@@H]1O | > 600 µM | 191.6 µM | > 600 µM | > 600 µM | > 600 µM | > 600 µM | > 600 µM | > 600 µM | < 15% | > 600 µM | – | –
CC(=O)OC1OC(=O)C=C1CC[C@@]1(C)[C@H](C)CC[C@@]2(C)C(C)=CCC[C@H]12 (mixture of isomers) | > 600 µM | 177.8 µM | > 600 µM | > 600 µM | > 600 µM | > 600 µM | > 600 µM | > 600 µM | < 15% | > 600 µM | – | –
CC1=CCC[C@@H]2[C@@](C)(CCC3=CC(=O)OC3OC(=O)OC(C)(C)C)[C@H](C)CC[C@@]12C (mixture of isomers) | > 600 µM | 153.1 µM | > 600 µM | > 600 µM | > 600 µM | > 600 µM | > 600 µM | > 600 µM | < 15% | > 600 µM | – | –
CC1=CCC[C@@H]2[C@@](C)(CCC3=CC(=O)O[C@@H]3O)[C@H](C)CC[C@@]12C | 201 µM (≈ 64.1 µg/mL) | 25.14 µM | 805 µM (≈ 256 µg/mL) | 50.3 µM (≈ 16 µg/mL) | 101 µM (≈ 32 µg/mL) | 805 µM (≈ 256 µg/mL) | 805 µM (≈ 256 µg/mL) | 805 µM (≈ 256 µg/mL) | < 15% | 805 µM (≈ 256 µg/mL) | Active | Active
